Measurements published in ChEMBL document CHEMBL4689842, “EUbOPEN Chemogenomics Library wave 1” (2021).
Where “and” joins values, the source holds several entries; their conditions need not be identical. Equal entries are not always repeated.

Tests used:
Assay type in all cases: toxicity, cell-based
Fibroblast [1] = assay: Multiplex assay against human fibroblast; conditions: 10 µM, compound concentration 10 uM
Procedure, shortened: (§1)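 Values for tubulin, mitochondrial-mass and membrane-permeability phenotypes are per cents of cells with healthy nuclei. These cells were identified by CellPathfinder machine-learning gating of live cells that had been stained at seeding with Hoechst33342, BioTracker Green Microtubule Cytoskeleton Dye, MitoTracker Red and Annexin V Alexa Fluor 680 and imaged on a CQ1 microscope at 37°C and 5% CO2 after compound addition. The gating first set Hoechst high-intensity objects apart from normal cells, then split normal cells into healthy, pyknosed or fragmented nuclei, and pyknosed cells into mitotic or apoptotic.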

HEK-293T [2] = assay: Multiplex assay against HEK293T; conditions: human, 10 µM, compound concentration 10 uM; procedure, shortened: as §1;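 as to Population Tubulin-Different-Phenotype (%): share of the cells with healthy nuclei that show this phenotype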
U2OS [3] = assay: Multiplex assay against U2OS; conditions: human, 10 µM, compound concentration 10 uM; procedure, shortened: as §1
HEK-293T [4] = assay: Incucyte cell viability with HEK293T; conditions: human, 10 µM, compound concentration 10 uM; also: filed as whole numbers so only -1 and 0 and 1 occur
Fibroblast [5] = assay: Incucyte cell viability with human fibroblast; conditions: 10 µM, compound concentration 10 uM; also: filed as whole numbers so only -1 and 0 and 1 occur
U2OS [6] = assay: Incucyte cell viability with U2OS; conditions: human, 10 µM, compound concentration 10 uM; also: filed as whole numbers so only -1 and 0 and 1 occur
[7] = 0 h, replicate number 1, timepoint 0 hours
[8] = 6 h, replicate number 1, timepoint 6 hours
[9] = 12 h, replicate number 1, timepoint 12 hours
[10] = 18 h, replicate number 1, timepoint 18 hours
[11] = 24 h, replicate number 1, timepoint 24 hours

SMILES: COc1ccccc1-c1cc(Nc2cccc(CS(N)(=O)=O)c2)ncn1
- Population Apoptotic (%) (Fibroblast [1]; 12 h, replicate 1): 70% and 60%
- Population Fragmented Nuclei (%) (Fibroblast [1]; 12 h, replicate 1): 24% and 28%
- Population Healthy Nuclei (%) (Fibroblast [1]; 12 h, replicate 1): 62% and 53%
- Population Hoechst High Intensity Objects (%) (Fibroblast [1]; 12 h, replicate 1): 11% and 10%
- Population Membrane Permeable-Phenotype (%) (Fibroblast [1]; 12 h, replicate 1): 9%
- Population Mitochondria Different-Phenotype (%) (Fibroblast [1]; 12 h, replicate 1): 4%
- Population Mitotic Cells (%) (Fibroblast [1]; 12 h, replicate 1): 29% and 39%
- Population Normal (%) (Fibroblast [1]; 12 h, replicate 1): 88% and 89%
- Population Pyknosed Nuclei (%) (Fibroblast [1]; 12 h, replicate 1): 13% and 17%
- Total Cell Count (Fibroblast [1]; 12 h, replicate 1): 208 and 254
- Population Apoptotic (%) (Fibroblast [1]; 12 h, replicate 2): 50% and 75%
- Population Fragmented Nuclei (%) (Fibroblast [1]; 12 h, replicate 2): 63% and 72%
- Population Healthy Nuclei (%) (Fibroblast [1]; 12 h, replicate 2): 31% and 20%
- Population Hoechst High Intensity Objects (%) (Fibroblast [1]; 12 h, replicate 2): 34% and 40%
- Population Membrane Permeable-Phenotype (%) (Fibroblast [1]; 12 h, replicate 2): 16% and 10%
- Population Mitochondria Different-Phenotype (%) (Fibroblast [1]; 12 h, replicate 2): 8% and 20%
- Population Mitotic Cells (%) (Fibroblast [1]; 12 h, replicate 2): 50% and 25%
- Population Normal (%) (Fibroblast [1]; 12 h, replicate 2): 65% and 59%
- Population Pyknosed Nuclei (%) (Fibroblast [1]; 12 h, replicate 2): 5% and 8%
- Population Tubulin-Different-Phenotype (%) (Fibroblast [1]; 12 h, replicate 2): 25% and 30%
- Total Cell Count (Fibroblast [1]; 12 h, replicate 2): 58 and 84
- Population Apoptotic (%) (Fibroblast [1]; 24 h, replicate 1): 75% and 66%
- Population Fragmented Nuclei (%) (Fibroblast [1]; 24 h, replicate 1): 25% and 23%
- Population Healthy Nuclei (%) (Fibroblast [1]; 24 h, replicate 1): 60% and 57%
- Population Hoechst High Intensity Objects (%) (Fibroblast [1]; 24 h, replicate 1): 14% and 10%
- Population Membrane Permeable-Phenotype (%) (Fibroblast [1]; 24 h, replicate 1): 7%
- Population Mitochondria Different-Phenotype (%) (Fibroblast [1]; 24 h, replicate 1): 4% and 11%
- Population Mitotic Cells (%) (Fibroblast [1]; 24 h, replicate 1): 24% and 33%
- Population Normal (%) (Fibroblast [1]; 24 h, replicate 1): 85% and 89%
- Population Pyknosed Nuclei (%) (Fibroblast [1]; 24 h, replicate 1): 14% and 19%
- Total Cell Count (Fibroblast [1]; 24 h, replicate 1): 267 and 188
- Population Apoptotic (%) (Fibroblast [1]; 24 h, replicate 2): 50%
- Population Fragmented Nuclei (%) (Fibroblast [1]; 24 h, replicate 2): 54% and 70%
- Population Healthy Nuclei (%) (Fibroblast [1]; 24 h, replicate 2): 40% and 26%
- Population Hoechst High Intensity Objects (%) (Fibroblast [1]; 24 h, replicate 2): 30% and 28%
- Population Membrane Permeable-Phenotype (%) (Fibroblast [1]; 24 h, replicate 2): 21% and 13%
- Population Mitochondria Different-Phenotype (%) (Fibroblast [1]; 24 h, replicate 2): 0%
- Population Mitotic Cells (%) (Fibroblast [1]; 24 h, replicate 2): 50%
- Population Normal (%) (Fibroblast [1]; 24 h, replicate 2): 70% and 71%
- Population Pyknosed Nuclei (%) (Fibroblast [1]; 24 h, replicate 2): 5% and 3%
- Population Tubulin-Different-Phenotype (%) (Fibroblast [1]; 24 h, replicate 2): 28% and 26%
- Total Cell Count (Fibroblast [1]; 24 h, replicate 2): 50 and 80
- Population Apoptotic (%) (HEK-293T [2]; 12 h, replicate 1): 31% and 19%
- Population Fragmented Nuclei (%) (HEK-293T [2]; 12 h, replicate 1): 21% and 13%
- Population Healthy Nuclei (%) (HEK-293T [2]; 12 h, replicate 1): 58% and 71%
- Population Hoechst High Intensity Objects (%) (HEK-293T [2]; 12 h, replicate 1): 17% and 8%
- Population Membrane Permeable-Phenotype (%) (HEK-293T [2]; 12 h, replicate 1): 3%
- Population Mitochondria Different-Phenotype (%) (HEK-293T [2]; 12 h, replicate 1): 6% and 5%
- Population Mitotic Cells (%) (HEK-293T [2]; 12 h, replicate 1): 68% and 80%
- Population Normal (%) (HEK-293T [2]; 12 h, replicate 1): 82% and 91%
- Population Pyknosed Nuclei (%) (HEK-293T [2]; 12 h, replicate 1): 20% and 15%
- Population Tubulin-Different-Phenotype (%) (HEK-293T [2]; 12 h, replicate 1): 5% and 3%
- Total Cell Count (HEK-293T [2]; 12 h, replicate 1): 577 and 663
- Population Apoptotic (%) (HEK-293T [2]; 12 h, replicate 2): 8% and 20%
- Population Fragmented Nuclei (%) (HEK-293T [2]; 12 h, replicate 2): 11% and 9%
- Population Healthy Nuclei (%) (HEK-293T [2]; 12 h, replicate 2): 84% and 85%
- Population Hoechst High Intensity Objects (%) (HEK-293T [2]; 12 h, replicate 2): 1% and 3%
- Population Membrane Permeable-Phenotype (%) (HEK-293T [2]; 12 h, replicate 2): 2% and 0%
- Population Mitochondria Different-Phenotype (%) (HEK-293T [2]; 12 h, replicate 2): 7% and 12%
- Population Mitotic Cells (%) (HEK-293T [2]; 12 h, replicate 2): 91%
- Population Normal (%) (HEK-293T [2]; 12 h, replicate 2): 98% and 96%
- Population Pyknosed Nuclei (%) (HEK-293T [2]; 12 h, replicate 2): 4% and 5%
- Population Tubulin-Different-Phenotype (%) (HEK-293T [2]; 12 h, replicate 2): 6% and 7%
- Total Cell Count (HEK-293T [2]; 12 h, replicate 2): 2027 and 1134
- Population Apoptotic (%) (HEK-293T [2]; 24 h, replicate 1): 24% and 33%
- Population Fragmented Nuclei (%) (HEK-293T [2]; 24 h, replicate 1): 14% and 19%
- Population Healthy Nuclei (%) (HEK-293T [2]; 24 h, replicate 1): 76% and 63%
- Population Hoechst High Intensity Objects (%) (HEK-293T [2]; 24 h, replicate 1): 4% and 13%
- Population Membrane Permeable-Phenotype (%) (HEK-293T [2]; 24 h, replicate 1): 8%
- Population Mitochondria Different-Phenotype (%) (HEK-293T [2]; 24 h, replicate 1): 3% and 5%
- Population Mitotic Cells (%) (HEK-293T [2]; 24 h, replicate 1): 75% and 66%
- Population Normal (%) (HEK-293T [2]; 24 h, replicate 1): 95% and 86%
- Population Pyknosed Nuclei (%) (HEK-293T [2]; 24 h, replicate 1): 8% and 17%
- Population Tubulin-Different-Phenotype (%) (HEK-293T [2]; 24 h, replicate 1): 6%
- Total Cell Count (HEK-293T [2]; 24 h, replicate 1): 801 and 590
- Population Apoptotic (%) (HEK-293T [2]; 24 h, replicate 2): 11% and 13%
- Population Healthy Nuclei (%) (HEK-293T [2]; 24 h, replicate 2): 66% and 86%
- Population Hoechst High Intensity Objects (%) (HEK-293T [2]; 24 h, replicate 2): 3%
- Population Membrane Permeable-Phenotype (%) (HEK-293T [2]; 24 h, replicate 2): 6% and 3%
- Population Mitotic Cells (%) (HEK-293T [2]; 24 h, replicate 2): 88% and 86%
- Population Normal (%) (HEK-293T [2]; 24 h, replicate 2): 96%
- Population Pyknosed Nuclei (%) (HEK-293T [2]; 24 h, replicate 2): 2% and 4%
- Population Tubulin-Different-Phenotype (%) (HEK-293T [2]; 24 h, replicate 2): 9% and 23%
- Total Cell Count (HEK-293T [2]; 24 h, replicate 2): 3407 and 1342
- Population Apoptotic (%) (U2OS [3]; 12 h, replicate 1): 53% and 27%
- Population Fragmented Nuclei (%) (U2OS [3]; 12 h, replicate 1): 10% and 8%
- Population Healthy Nuclei (%) (U2OS [3]; 12 h, replicate 1): 82% and 84%
- Population Membrane Permeable-Phenotype (%) (U2OS [3]; 12 h, replicate 1): 13% and 7%
- Population Mitochondria Different-Phenotype (%) (U2OS [3]; 12 h, replicate 1): 23% and 20%
- Population Mitotic Cells (%) (U2OS [3]; 12 h, replicate 1): 46% and 72%
- Population Normal (%) (U2OS [3]; 12 h, replicate 1): 93% and 98%
- Population Pyknosed Nuclei (%) (U2OS [3]; 12 h, replicate 1): 7% and 6%
- Population Tubulin-Different-Phenotype (%) (U2OS [3]; 12 h, replicate 1): 19% and 10%
- Total Cell Count (U2OS [3]; 12 h, replicate 1): 160 and 443
- Population Apoptotic (%) (U2OS [3]; 12 h, replicate 2): 0% and 25%
- Population Fragmented Nuclei (%) (U2OS [3]; 12 h, replicate 2): 9%
- Population Healthy Nuclei (%) (U2OS [3]; 12 h, replicate 2): 75% and 86%
- Population Hoechst High Intensity Objects (%) (U2OS [3]; 12 h, replicate 2): 16% and 11%
- Population Membrane Permeable-Phenotype (%) (U2OS [3]; 12 h, replicate 2): 17% and 9%
- Population Mitochondria Different-Phenotype (%) (U2OS [3]; 12 h, replicate 2): 21%
- Population Mitotic Cells (%) (U2OS [3]; 12 h, replicate 2): 100% and 75%
- Population Normal (%) (U2OS [3]; 12 h, replicate 2): 83% and 88%
- Population Tubulin-Different-Phenotype (%) (U2OS [3]; 12 h, replicate 2): 12% and 34%
- Total Cell Count (U2OS [3]; 12 h, replicate 2): 138 and 311
- Population Apoptotic (%) (U2OS [3]; 24 h, replicate 1): 68% and 25%
- Population Healthy Nuclei (%) (U2OS [3]; 24 h, replicate 1): 79% and 93%
- Population Hoechst High Intensity Objects (%) (U2OS [3]; 24 h, replicate 1): 3% and 2%
- Population Membrane Permeable-Phenotype (%) (U2OS [3]; 24 h, replicate 1): 16% and 7%
- Population Mitochondria Different-Phenotype (%) (U2OS [3]; 24 h, replicate 1): 30% and 18%
- Population Mitotic Cells (%) (U2OS [3]; 24 h, replicate 1): 31% and 75%
- Population Normal (%) (U2OS [3]; 24 h, replicate 1): 96% and 97%
- Population Tubulin-Different-Phenotype (%) (U2OS [3]; 24 h, replicate 1): 22%
- Total Cell Count (U2OS [3]; 24 h, replicate 1): 230 and 545
- Population Apoptotic (%) (U2OS [3]; 24 h, replicate 2): 62% and 50%
- Population Healthy Nuclei (%) (U2OS [3]; 24 h, replicate 2): 63% and 91%
- Population Mitochondria Different-Phenotype (%) (U2OS [3]; 24 h, replicate 2): 33% and 31%
- Population Mitotic Cells (%) (U2OS [3]; 24 h, replicate 2): 37% and 50%
- Population Normal (%) (U2OS [3]; 24 h, replicate 2): 78% and 93%
- Population Tubulin-Different-Phenotype (%) (U2OS [3]; 24 h, replicate 2): 23% and 33%
- Total Cell Count (U2OS [3]; 24 h, replicate 2): 157 and 384
- Growth Rate (HEK-293T [4]; [7]): 0
- Growth Rate (HEK-293T [4]; [8]): 0
- Growth Rate (HEK-293T [4]; [9]): 0
- Growth Rate (HEK-293T [4]; [10]): 0
- Growth Rate (HEK-293T [4]; [11]): 0
- Growth Rate (Fibroblast [5]; [7]): 0
- Growth Rate (Fibroblast [5]; [8]): 0
- Growth Rate (Fibroblast [5]; 6 h, replicate number 2, timepoint 6 hours): 1
- Growth Rate (Fibroblast [5]; [9]): 0
- Growth Rate (Fibroblast [5]; [10]): 0
- Growth Rate (Fibroblast [5]; [11]): 0
- Growth Rate (U2OS [6]; [7]): 0
- Growth Rate (U2OS [6]; [8]): 0
- Growth Rate (U2OS [6]; [9]): 0
- Growth Rate (U2OS [6]; [10]): 0
- Growth Rate (U2OS [6]; [11]): 0
